Experimental findings from the RNAGym collection of RNA variant scans (doi:10.1126/science.aae0568) are described below.

This sample holds only a part of the variants without activity. A value given as a limit tells only on which side of the number the result lay.

B1: tRNA (parent)
chain: GUUCCGUUGGCGUAAUGGUAACGCGUCUCCCUCCUAAGGAGAAGACUGCGGGUUCGAGUCCCGUACGGAACG

The series covers variants of B1. Briefly: yeast fitness relative to wild type (ratio to wild type); higher = fitter; tRNA-Arg(CCU), competitive growth, 37 C, YPD. The method in brief: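 A pool of Saccharomyces cerevisiae strains, each with a tRNA-Arg(CCU) gene variant at the native genomic locus, was competed in YPD at 37°C for 24 hours across six parallel replicates. The variants had been chemically synthesised at a 3% per-site mutation rate over 69 sites, and gene amplicons before and after competition were read by 100-nucleotide paired-end sequencing. Darwinian fitness relative to wild type rested on changes in genotype frequencies. Genotypes required ≥ 100 starting reads, and estimates < 0.5 were set to 0.5.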
Turning to GUACCGUUGGCGUAAUGGUCACGCGUCUCCCACCUAAGGAGAAGACUGCGGGUUCGAGUCCUAUACGGAACG [U3A A20C U32A C62U G63A], the yeast fitness is 0.572.
Regarding GUACCGUUGGCGUAAUGGUACCGCGUCUCCCUCCUUAGGAGAAGACUGCGGGUUCGAAUCCCGUACGGAACG [U3A A21C A36U G58A], the yeast fitness was no more than 0.5.
The same measure for GUACCGUUGGCGUAAUGGUAUCGCGUCUCCCUCCUAAGGAGAAGACUGCGGGUUCGAGUCCCGUUCGGAACG [U3A A21U A65U]: no more than 0.5.
As for GUACCGUUGGCGUAAUGGUGACGCGUCUCCCUCCUCAGGAGAAGACUGCGCGUUCGAGUCCCGUACGGAACG [U3A A20G A36C G51C], the yeast fitness is no more than 0.5.
Take GUACCGUUGGCGUAAUGGUACCGGGUCUCCCUCCUAAGGAGAAGACUGCGGGUUCGAGUCCCGUACGGAACG [U3A A21C C24G]: the yeast fitness turned out to be 0.507.
On to GUACCGUUGGCGUAAUGGUCACGCGUCUCCCACCUAAGGAGAAGACUGCGGGUUCGAGUCCCGUACGGAACG [U3A A20C U32A], for which the yeast fitness was no more than 0.5.
Regarding GUACCGUUGGCGUAAUGGUACCGGGUCUCCCUCCUAAGGAGAAGACUGCGGGUUCGAGUCUCGUACGGAACG [U3A A21C C24G C61U], the yeast fitness was no more than 0.5.
For GUACCGUUGGCGUAAUGGUAACGCGUCUCCCUCCUACGGAGAAGCCUGCGGGUUCGAGUCCCGUACGGAACG [U3A A37C A45C], the yeast fitness stood at 0.6.
The same measure for GUACCGUUGGCGUAAUGGUAACGCGUCUCCCUCCUAGGGAAAAGACUGCGGGUUCGAGUCCCGUACGGAACG [U3A A37G G41A]: no more than 0.5.
Under GUACCGUUGGCGUAAUGGUGACGUGUCUCCCUCCUAAGGAGAAGACUGCGGGUUGGAGUCUCGUACGGAACG [U3A A20G C24U C55G C61U] stands no more than 0.5.
The same measure for GUACCGUUGGCGUAAUGGUAGCGCGUCUCCCUCCUAAGGAGAAGACUGCGGGUUCGAGUCCCGUAUGGACCG [U3A A21G C66U A70C]: 0.794; for GUACCGUUGGCGUAAUGGUAACGCGUCUCCCUCCUAUGGAGGAGACUGCGGGUUCGAGUCCCGUACGGAACG [U3A A37U A42G]: no more than 0.5; for GUACCGUUGGCGUAAUGGUACCGGGUCUCCCUCCUAAGGAGAAGACUGUGGGUUCGAGUCCCGUCCGGAACG [U3A A21C C24G C49U A65C]: no more than 0.5.
On to GUACCGUUGGCGUAGUGGUAACGCGUCUCCCUCCCAAGGAGAAGACUGCGGAUUCGAGUCCCGUACGGAACG [U3A A15G U35C G52A], for which the yeast fitness came out at 0.525.
The same measure for GUACCGUUGGCGUAAUGGUUACGCGUCUCCCUCCUAAGGAGAAGACUGUGGGUUCGAGUCCCGUACGGAACG [U3A A20U C49U]: 0.531.
Under GUACCGUUGGCGUAAUGGUGACGCGUCUCCCUCCUAAGGAGAAGACUGCGGGUUCAAGUCCCGUACGGAACG [U3A A20G G56A] stands 0.707.
For the variant GUACCGUUGGCGUAAUGGUAACGCGUCUCCCUCCUAAGGCGAAGACAGCGGGUUCGAGUCCCGUACGCAACG [U3A A40C U47A G68C], the yeast fitness is no more than 0.5.
The same measure for GUACCGUUGGCGUAGUGGUAACGCGUCUCCCUCCCAAGGAGAAGACUGCGGAUUCGACUCCCGUAUGGAACG [U3A A15G U35C G52A G58C C66U]: no more than 0.5; for GUACCGUUGGCGUAAUGGUACCGGGUCUCCCUCCUAAGGAGAAGACUGCGGGUUCGAGUCCUGUACGGAACG [U3A A21C C24G C62U]: 0.526; for GUACCGUUGGCGUAAUGGUAACGCGUCUCCCUCCUAAGGAGCAGACUGCGGGUUCGAGUCACGUACGGAACG [U3A A42C C61A]: no more than 0.5.
With GUACCGUUGGCGUAAUGGUAGCGCGUCUCCCUCCUAAGGAGAAGGCUGCGGGUUCGAGUCCCGUACGGCACG [U3A A21G A45G A69C], the yeast fitness was 0.726.
Under GUACCGUUGGCGUAAUGGUGAUGCGUCUCCCUCCUAAGGAGAACACUGCGGGUUCGAGUCCCGUACGGAACG [U3A A20G C22U G44C] stands no more than 0.5; under GUACCGUUGGCGUAAUGGUACCGCGUCUCCCUCCUUAGGAGAAGACUGCGGGUUCGAGUCCCGUACGGAACG [U3A A21C A36U], no more than 0.5; under GUACCGUUGGCGUAAUGGUAGCGCGUCACCCUCCUAAGGAGCAGACUGCGGGUUCGGGUCCCGUAAGGAACG [U3A A21G U28A A42C A57G C66A], 0.733.
The same measure for GUACCGUUGGCGUAAUGGUACCGCGUCUCCCUCCUAAGGAGAAGACUGGGGGUUCGAGUCCCGUACGGAACG [U3A A21C C49G]: no more than 0.5; for GUACCGUUGGCGUAGUGGUAACGCGUCUCCCUCCUAAGGAGAAGACGGCGGGUUCGAGUCCCGUACGGAACG [U3A A15G U47G]: 0.794; for GUACCGUUGGCGUAUUGGUAACGCGUCUCCCUCCUAAGGAGAAGACUGCGGGUUCGAGUCCCGUACGGAACG [U3A A15U]: 0.695.
As for GUACCGUUGGCGUAAUGGUAUCGCGUCUCCCUCCUAAGGAGAAGACUGAGGGUUCGAGUCCCGUACGGAACG [U3A A21U C49A], the yeast fitness was no more than 0.5.
For the variant GUACCGUUGGCGUAAUGGUAACGCGUCUCCCUCCUAAGGUGAAGACUGCGGGUUCAAGUCCCGUACGGAACG [U3A A40U G56A], the yeast fitness was no more than 0.5.
The same measure for GUACCGUUGGCGUAAUGGUAGCGCGUCUCCCUGGUAAGGAGAAGACUGCGGGUUCGAGUCCCGUACGGAACG [U3A A21G C33G C34G]: no more than 0.5; for GUACCGUUGGCGUAAUGGUGACGCGUCUCCCUCCUAAGGAGAAAACUGAGGGUUCGAGACCCGUACGGAACG [U3A A20G G44A C49A U59A]: no more than 0.5; for GUACCGUUGGCGUAAUGGUACCGCUUCUCCCUCCUAAGGAGACGACUGCGGGUUCGAGUCCCGUACGGAACG [U3A A21C G25U A43C]: no more than 0.5.
Regarding GUACCGUUGGCGUAAUGGUACCGGGUCUCCCUCCUAAGGAGAAGACUGCGGGUUCGAGUCCCAUACGGAACG [U3A A21C C24G G63A], the yeast fitness is no more than 0.5.
Under GUACCGUUGGCGUAAUGGUAGCGCGUCUCCCUCCUAAGGAGAAGAAUGCGGGUUCGAGUCCCGUACGGAACG [U3A A21G C46A] stands 0.695; under GUACCGUUGGCGUAUUGGUAACCCGUUUCCCUCCUAAGGAGAAGACUGCGGAUUCGAGUCCCGUACGGAACG [U3A A15U G23C C27U G52A], 0.64.
For GUACCGUUGGCGUAAUGGUAACGCGUCUCCCUCCUGAGGAGAAGACUGCGGGUUCAAGUCCCGUCCGGCACG [U3A A36G G56A A65C A69C], the yeast fitness is no more than 0.5.
The same measure for GUACCGUUGGCGUAAUGGUAACGCGUCUCCCUCCUAUGGAGAAGACUGCGGGUUCGAGUCCCGUAAGGAACG [U3A A37U C66A]: no more than 0.5.
